Assay results published in ChEMBL document CHEMBL1136761 (J Med Chem, 2003).

Key:
[1] = target: Norepinephrine transporter (Rattus norvegicus, UniProt Q9WTR4); experiment: Inhibition of [3H]norepinephrine uptake at the rat norepinephrine transporter.
[2] = target: Monoamine transporters; serotonin & dopamine (Rattus norvegicus) (UniProt P31652+P23977); experiment: Ratio between affinities at the rat dopamine and serotonin transporters.; type: protein assay
Procedure, shortened: (§1)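 Binding was measured by competition against [125I]RTI-55 at DAT and SERT, and affinities were reported as Ki values. The selectivity ratio is SERT Ki divided by DAT Ki. Other conditions follow a cited earlier method.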

[3] = target: T1, Sodium-dependent serotonin transporter (Rattus norvegicus, UniProt P31652); experiment: Inhibition of [3H]5-HT uptake at the rat serotonin transporter.
T1 sequence (P31652 whole entry): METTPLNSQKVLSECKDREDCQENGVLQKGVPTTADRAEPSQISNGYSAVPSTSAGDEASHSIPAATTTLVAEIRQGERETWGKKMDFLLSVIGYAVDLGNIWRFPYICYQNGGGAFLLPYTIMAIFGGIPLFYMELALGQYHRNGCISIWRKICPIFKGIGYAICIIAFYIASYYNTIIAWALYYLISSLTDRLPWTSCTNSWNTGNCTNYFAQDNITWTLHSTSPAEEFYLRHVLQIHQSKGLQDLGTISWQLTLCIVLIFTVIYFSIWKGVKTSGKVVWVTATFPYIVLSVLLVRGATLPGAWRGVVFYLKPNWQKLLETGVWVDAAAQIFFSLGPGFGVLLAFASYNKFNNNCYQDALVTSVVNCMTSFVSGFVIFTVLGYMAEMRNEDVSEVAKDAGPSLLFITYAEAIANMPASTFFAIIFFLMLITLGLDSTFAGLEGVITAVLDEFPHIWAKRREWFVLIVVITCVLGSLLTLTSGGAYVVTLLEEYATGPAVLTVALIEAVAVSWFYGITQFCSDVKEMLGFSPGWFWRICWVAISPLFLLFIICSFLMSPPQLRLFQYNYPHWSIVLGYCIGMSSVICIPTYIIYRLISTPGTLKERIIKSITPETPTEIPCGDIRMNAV

[4] = target: T2, Sodium-dependent dopamine transporter (Rattus norvegicus, UniProt P23977); experiment: Inhibition of [3H]dopamine uptake via rat dopamine transporter.
T2 sequence (P23977 whole entry): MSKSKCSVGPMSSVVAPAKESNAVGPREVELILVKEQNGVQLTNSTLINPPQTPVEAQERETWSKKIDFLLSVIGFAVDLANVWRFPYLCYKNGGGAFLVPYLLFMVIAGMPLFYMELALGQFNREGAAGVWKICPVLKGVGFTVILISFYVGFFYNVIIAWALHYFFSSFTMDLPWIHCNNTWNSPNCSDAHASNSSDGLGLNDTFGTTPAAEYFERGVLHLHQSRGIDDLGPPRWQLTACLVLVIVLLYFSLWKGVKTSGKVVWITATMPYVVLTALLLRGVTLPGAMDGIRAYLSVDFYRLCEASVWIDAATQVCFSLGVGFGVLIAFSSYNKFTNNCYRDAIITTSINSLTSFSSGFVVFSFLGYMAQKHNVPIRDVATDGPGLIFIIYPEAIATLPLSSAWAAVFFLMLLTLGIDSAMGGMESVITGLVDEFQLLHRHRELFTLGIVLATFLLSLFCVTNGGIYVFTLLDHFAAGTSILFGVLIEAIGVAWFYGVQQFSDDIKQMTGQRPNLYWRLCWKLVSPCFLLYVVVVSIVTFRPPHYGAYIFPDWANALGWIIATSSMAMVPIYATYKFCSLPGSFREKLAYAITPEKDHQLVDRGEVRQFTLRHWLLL

[5] = target: T2, Sodium-dependent dopamine transporter; experiment: Affinity at rat dopamine transporter using [125I]RTI-55 displacement.; procedure, shortened: as §1
[6] = target: T1, Sodium-dependent serotonin transporter; experiment: Affinity at rat serotonin transporter using [125I]RTI-55 displacement.; procedure, shortened: as §1
[7] = Ratio between the inhibition of norepinephrine and dopamine uptake.
[8] = Ratio between the inhibition of serotonin and dopamine uptake.

Monoamine transporters; serotonin & dopamine (Rattus norvegicus), sequence (P23977 whole entry, looked up): as the sequence (P23977 whole entry) above
Monoamine transporters; serotonin & dopamine (Rattus norvegicus), sequence (P31652 whole entry, looked up): as the sequence (P31652 whole entry) above
Norepinephrine transporter, sequence (Q9WTR4 whole entry): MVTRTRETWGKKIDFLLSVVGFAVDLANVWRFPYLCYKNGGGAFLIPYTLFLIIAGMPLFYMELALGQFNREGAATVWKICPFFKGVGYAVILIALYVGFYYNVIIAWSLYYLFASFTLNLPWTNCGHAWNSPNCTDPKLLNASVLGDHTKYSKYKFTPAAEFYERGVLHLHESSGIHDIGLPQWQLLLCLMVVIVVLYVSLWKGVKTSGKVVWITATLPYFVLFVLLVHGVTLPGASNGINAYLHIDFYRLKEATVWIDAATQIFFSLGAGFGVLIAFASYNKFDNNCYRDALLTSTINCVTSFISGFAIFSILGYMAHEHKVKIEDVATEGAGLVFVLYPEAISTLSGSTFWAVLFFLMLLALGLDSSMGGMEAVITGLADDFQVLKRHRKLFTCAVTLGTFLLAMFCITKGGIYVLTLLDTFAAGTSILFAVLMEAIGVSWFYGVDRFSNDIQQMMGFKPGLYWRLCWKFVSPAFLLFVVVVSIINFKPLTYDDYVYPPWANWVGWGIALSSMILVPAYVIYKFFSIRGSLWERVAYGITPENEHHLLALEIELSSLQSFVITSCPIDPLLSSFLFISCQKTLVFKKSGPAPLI

Row | SMILES | Ki [1] [nM] | Ratio [2] | Ki [3] [nM] | Ki [4] [nM] | Ki [5] [nM] | Ki [6] [nM] | Ratio [7] | Ratio [8]
1 | O=[N+]([O-])c1ccc(CN2CCC(CCOC(c3ccccc3)c3ccccc3)CC2)cc1 | 208 | 859 | 3580 | 2.7 | 2.5 | 2150 | – | –
2 | Fc1ccc(C(OCCC2CCN(Cc3ccc(Br)cc3)CC2)c2ccc(F)cc2)cc1 | – | 181 | – | – | 1.1 | 199 | – | –
3 | Cc1ccc(CN2CCC(CCOC(c3ccc(F)cc3)c3ccc(F)cc3)CC2)cc1 | – | 42 | – | – | 5.7 | 239 | – | –
4 | Ic1ccc(CN2CCC(CCOC(c3ccccc3)c3ccccc3)CC2)cc1 | 479 | 63 | 2570 | 5.1 | 7.2 | 457 | 93 | 500
5 | Brc1ccc(CN2CCC(CCOC(c3ccccc3)c3ccccc3)CC2)cc1 | 534 | 154 | 1320 | 5.3 | 6.4 | 988 | – | –
6 | Fc1ccc(C(OCCC2CCN(Cc3ccc(I)cc3)CC2)c2ccc(F)cc2)cc1 | 546 | 98 | 1020 | 13.6 | 2.1 | 205 | – | –
7 | Fc1ccc(C(OCCC2CCN(Cc3cccc4ccccc34)CC2)c2ccc(F)cc2)cc1 | – | 23 | – | – | 16 | 370 | – | –
8 | Fc1ccc(CN2CCC(CCOC(c3ccc(F)cc3)c3ccc(F)cc3)CC2)cc1 | 639 | 107 | 601 | 3.8 | 2.3 | 245 | – | –
9 | Clc1ccc(CN2CCC(CCOC(c3ccccc3)c3ccccc3)CC2)cc1 | – | 140 | – | – | 3.8 | 531 | – | –
10 | N#Cc1ccc(CN2CCC(CCOC(c3ccc(F)cc3)c3ccc(F)cc3)CC2)cc1 | – | 505 | – | – | 1.2 | 606 | – | –
11 | N#Cc1ccc(CN2CCC(CCOC(c3ccccc3)c3ccccc3)CC2)cc1 | – | 390 | – | – | 5.7 | 2230 | – | –
12 | COc1ccccc1CN1CCC(CCOC(c2ccc(F)cc2)c2ccc(F)cc2)CC1 | – | 4 | – | – | 63 | 248 | – | –
13 | Fc1ccc(C(OCCC2CCN(Cc3ccc(C(F)(F)F)cc3)CC2)c2ccc(F)cc2)cc1 | – | 402 | – | – | 1.1 | 442 | – | –
14 | Fc1ccc(C(OCCC2CCN(Cc3ccc4ccccc4c3)CC2)c2ccc(F)cc2)cc1 | 93 | – | 227 | 7.2 | 0.7 | 88 | – | –
15 | O=[N+]([O-])c1ccc(CN2CCC(CCOC(c3ccc(F)cc3)c3ccc(F)cc3)CC2)cc1 | 231 | 323 | 1560 | 6.9 | 1.2 | 387 | – | –
16 | Fc1ccc(C(OCCC2CCN(Cc3ccc(Cl)cc3)CC2)c2ccc(F)cc2)cc1 | – | 198 | – | – | 1.2 | 238 | – | –
17 | Fc1ccc(CN2CCC(CCOC(c3ccccc3)c3ccccc3)CC2)cc1 | – | 177 | – | – | 5.1 | 902 | – | –
18 | COc1cccc(CN2CCC(CCOC(c3ccc(F)cc3)c3ccc(F)cc3)CC2)c1 | – | 12 | – | – | 13.3 | 161 | – | –
19 | FC(F)(F)c1ccc(CN2CCC(CCOC(c3ccccc3)c3ccccc3)CC2)cc1 | – | 648 | – | – | 3.5 | 2270 | – | –
20 | COc1ccc(CN2CCC(CCOC(c3ccc(F)cc3)c3ccc(F)cc3)CC2)cc1 | – | 34 | – | – | 7.9 | 266 | – | –
21 | Fc1ccc(C(OCCC2CCN(Cc3ccccc3)CC2)c2ccc(F)cc2)cc1 | – | 17 | – | – | 9.9 | 171 | – | –
